Arrestin-AP2 inh = blocks beta-arrestin peptide binding to AP2 adaptin. FITC-arrestin peptide / GST-AP2 beads, flow cytometry; AP2 beta2 appendage carries R879A mutation. inhibition, % at 10 µM. actives 0.31% (n = 340,000). AID 504490;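 active = inhibition above a set limit, near 3 SD of compounds lacking own fluorescence, cut at about 54% in these data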
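Material – GST-tagged AP2 beta2-adaptin appendage (R879A) on 4 µm glutathione beads · Probe or stimulus – fluorescein-tagged arrestin peptide at 50 nM final · Timing – 12 min plus 1 h, RT · Detection – bead flow cytometry, FITC channel · Read-out basis – inhibition as reduced fluorescein signal on beads, percent · Medium – PBS plus Tween 20 (0.05%) and BSA (0.1%)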
PLC-beta3 inh = blocks human PLC-beta3 enzyme activity. Q01970. Purified PLC-beta3, fluorogenic substrate, fluorescence. inhibition, % at 12.2 µM. actives 0.18% (n = 370,000). AID 720704; in the data active = inhibition above about 11%
PLC-gamma1 inh = PLC-gamma1 (human) inhibition, primary screen; actives 0.84% (n = 370,000); inhibition, % at 12.2 µM; purified PLC-gamma1, fluorogenic substrate, fluorescence; P19174; in the data active = inhibition above about 9.5%
Target sequence (P19174 whole entry, looked up): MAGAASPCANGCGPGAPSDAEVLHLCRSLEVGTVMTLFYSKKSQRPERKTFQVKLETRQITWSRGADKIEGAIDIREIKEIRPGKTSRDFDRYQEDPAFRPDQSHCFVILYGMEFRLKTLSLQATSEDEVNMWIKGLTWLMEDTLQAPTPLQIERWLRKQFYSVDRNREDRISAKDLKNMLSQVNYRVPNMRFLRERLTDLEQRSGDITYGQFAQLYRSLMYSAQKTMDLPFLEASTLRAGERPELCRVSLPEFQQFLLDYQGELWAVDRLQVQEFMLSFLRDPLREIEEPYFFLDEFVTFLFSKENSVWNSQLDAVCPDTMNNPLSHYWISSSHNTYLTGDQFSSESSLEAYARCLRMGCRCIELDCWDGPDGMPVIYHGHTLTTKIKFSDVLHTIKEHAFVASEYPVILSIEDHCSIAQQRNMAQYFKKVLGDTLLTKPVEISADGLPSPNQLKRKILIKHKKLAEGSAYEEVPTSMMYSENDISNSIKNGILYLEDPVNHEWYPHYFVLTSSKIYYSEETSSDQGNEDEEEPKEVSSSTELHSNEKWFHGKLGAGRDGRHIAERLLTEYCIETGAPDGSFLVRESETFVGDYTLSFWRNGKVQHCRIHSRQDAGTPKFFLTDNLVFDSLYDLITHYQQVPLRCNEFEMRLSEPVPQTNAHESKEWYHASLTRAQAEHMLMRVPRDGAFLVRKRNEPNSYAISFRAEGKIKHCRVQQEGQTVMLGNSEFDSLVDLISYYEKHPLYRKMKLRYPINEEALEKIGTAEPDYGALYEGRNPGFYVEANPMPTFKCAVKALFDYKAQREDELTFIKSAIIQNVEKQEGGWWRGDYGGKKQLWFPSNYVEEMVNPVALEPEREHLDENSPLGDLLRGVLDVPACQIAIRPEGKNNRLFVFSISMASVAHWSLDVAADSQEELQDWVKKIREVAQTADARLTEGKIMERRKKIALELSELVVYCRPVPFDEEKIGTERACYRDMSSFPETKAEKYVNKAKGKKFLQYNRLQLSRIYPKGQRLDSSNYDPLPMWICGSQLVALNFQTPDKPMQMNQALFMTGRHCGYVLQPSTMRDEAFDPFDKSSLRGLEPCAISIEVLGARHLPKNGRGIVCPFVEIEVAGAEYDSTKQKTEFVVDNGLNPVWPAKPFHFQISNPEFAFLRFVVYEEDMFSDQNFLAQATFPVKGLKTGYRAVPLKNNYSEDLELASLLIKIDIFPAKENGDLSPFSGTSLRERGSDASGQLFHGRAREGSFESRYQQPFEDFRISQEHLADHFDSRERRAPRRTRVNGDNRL
NTR1 ag = activates human neurotensin receptor 1. P30989. NTR1-U2OS beta-arrestin-GFP spot imaging, agonist mode. activation, % at 20 µM. actives 0.17% (n = 330,000). AID 493036;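 active = activation at or above 40% of the spot to cytoplasm intensity ratio, with at least 20 cells analyzed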
Arr AP2 CP1 = human beta-arrestin and AP2 interaction inhibition, cherry pick; inhibition, % at 10 µM; GST-AP2 beads, FITC arrestin peptide binding, flow cytometry; GST-fused beta2-adaptin appendage, R879A mutant; actives 2% (n = 1,300); AID 504908; shares compounds with Arrestin-AP2 inh;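 active = inhibition above a set limit, roughly 3 SD of non-fluorescent compound noise, cut at about 38% in these data; inactive = inhibition at or below that limit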;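 also: loss of bead fluorescence from 50 nM FITC arrestin peptide bound to appendage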
GST GSH counter = disrupts GST binding to glutathione beads, arrestin-AP2 artifact; actives 2% (n = 1,300); GST-fluorescein binding to GSH beads, fluorescence, counter-screen; inhibition, % at 10 µM; shares compounds with Arrestin-AP2 inh;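 active = inhibition above 50%, about 3 SD of the inhibition seen with non-fluorescent compounds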;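 also: fluorescein maleimide labelled GST captured on 4 micron glutathione beads; higher means more loss of bead fluorescence from quenching or blocked binding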
Large screens that a line does not name were inactive (follow-up assays come after a bar, where shown). In the library only some 1.3% were active in any assay of this set; here they are far more common.

Cc1ccc(-c2nnc(SCC(=O)N/N=C/c3ccccc3C(=O)O)n2C2CCCCC2)cc1	Arrestin-AP2 inh 68 | Arr AP2 CP1 inactive | GST GSH counter inactive
COc1cccc(C(=O)Nc2cc3c(cc2N2CCOCC2)n(C)c(=O)n3C)c1	none | Arr AP2 CP1 inactive | GST GSH counter inactive
COc1ccc(-c2nc(CN3CCN(C(=O)c4ccco4)CC3)c(C)o2)c(OC)c1C	Arrestin-AP2 inh 54 | Arr AP2 CP1 inactive | GST GSH counter inactive
COc1cccc(NC(=O)Nc2cnccn2)c1	none | Arr AP2 CP1 inactive | GST GSH counter inactive
C=CCN1[C@H](C)COc2cccc(N3CCSCC3)c2S1(=O)=O	none (no result: Arrestin-AP2 inh, NTR1 ag)
O=C(C1CCCN1S(=O)(=O)c1ccc(F)cc1)N1CCc2ccccc2C1 (stereo not drawn)	none (no result: Arrestin-AP2 inh, NTR1 ag)
Cc1ccc(CNC(=O)c2cc3c(=O)n4ccccc4nc3n(Cc3ccco3)c2=N)cc1	none
O=S1(=O)C=C(Sc2ccc(Cl)cc2)c2ccccc2C1Cc1ccc(F)cc1 (stereo not drawn)	none (no result: Arrestin-AP2 inh, NTR1 ag)
O=C(COC(=O)Cn1cnc2ccccc21)Nc1ccc2c(c1)C(=O)c1ccccc1C2=O	Arrestin-AP2 inh 100 | Arr AP2 CP1 inactive | GST GSH counter inactive
COc1ccc(C(=O)N[C@H](C(=O)NCc2ccc(C)cc2)C(C)C)cc1	none
Nc1nn(-c2ccccc2)c(N)c1N=Nc1ccccc1	none
O=S(=O)(c1cccs1)N1CCN(c2ccc(Cl)cc2)CC1	none
CCCC[C@H]1C2CC(OC(=O)Nc3ccc(C(F)(F)F)cc3)C(C2)[C@H]2CCCCN21 (stereo partly drawn)	none (no result: Arrestin-AP2 inh, NTR1 ag)
CC(C)c1ccc(C(=O)OCC(=O)c2c(N)n(C)c(=O)n(C)c2=O)cc1	none | Arr AP2 CP1 inactive | GST GSH counter inactive
CSc1ccc(C(=O)C2CCCN(C(=O)c3nn(C)c(=O)c4ccccc34)C2)cc1 (stereo not drawn)	Arrestin-AP2 inh 58 | Arr AP2 CP1 inactive | GST GSH counter inactive
COc1ccc([N+](=O)[O-])cc1NC(=O)Nc1ccccc1	none
COc1ccc(Cn2ccc3ccc(-c4ccc5ccn(Cc6ccccc6)c5c4)cc32)cc1	none (no result: Arrestin-AP2 inh, NTR1 ag)
CN(C)c1ccc(S(=O)(=O)N2CCCCC2)cc1NC(=O)CN1C(=O)NC2(CCCC2)C1=O	Arrestin-AP2 inh 54 | Arr AP2 CP1 inactive | GST GSH counter inactive
CCOc1ccc(-c2nc(CSCC(=O)NCc3ccco3)c(C)o2)cc1	Arrestin-AP2 inh 98 | Arr AP2 CP1 inactive | GST GSH counter inactive
CCn1cc(C(=O)Nc2ccc(C)c([N+](=O)[O-])c2)cn1	Arrestin-AP2 inh 57 | Arr AP2 CP1 inactive | GST GSH counter inactive
COc1ccc(C(=O)Nc2cc3c(cc2N2CCOCC2)n(C)c(=O)n3C)cc1OC	none (no result: PLC-beta3 inh, PLC-gamma1 inh) | Arr AP2 CP1 inactive | GST GSH counter inactive
Cn1c(N)c(C(=O)COC(=O)c2ccc(Cl)nc2)c(=O)n(C)c1=O	none
CCOC(=O)C1=C(COC(=O)CCOc2ccccc2)NC(=O)NC1C (stereo not drawn)	none | Arr AP2 CP1 inactive | GST GSH counter inactive
C[C@H](O)[C@@H]1CN2CCc3c([nH]c4cccc(-c5ccccc5)c34)[C@@H]2C[C@@H]1N(C)C(=O)C1CCCCC1	none (no result: Arrestin-AP2 inh, NTR1 ag)
O=C1c2ccccc2C(=O)N1CCc1nc2ccccc2c(=O)n1CCCn1ccnc1	none
CCC(C)NC(=O)c1ccc2c(c1)N(Cc1ccccc1)C(=O)CS2 (stereo not drawn)	Arrestin-AP2 inh 55.5 | Arr AP2 CP1 inactive | GST GSH counter inactive
CN1C(=O)C[C@@](C#N)(C(=O)N2CCCC2)[C@H]1c1ccccc1	none (no result: Arrestin-AP2 inh, NTR1 ag)
CCN(CC)C(=O)CC[C@H]1CC[C@]2(CCCN(S(=O)(=O)C3CCCCC3)C2)O1	none (no result: Arrestin-AP2 inh, NTR1 ag)
COc1ccc(CN2CCN(C(=O)c3ccc(S(=O)(=O)NCc4ccco4)cc3)CC2)cc1	none | Arr AP2 CP1 inactive | GST GSH counter inactive
Nc1ccc(N(c2ccccc2)c2ccc(N)cc2)cc1	Arrestin-AP2 inh 59 | Arr AP2 CP1 inactive | GST GSH counter inactive
O=c1[nH]c2ccc(NC(=S)Nc3ccccc3Cl)cc2[nH]1	Arrestin-AP2 inh 55 | Arr AP2 CP1 inactive | GST GSH counter inactive
CCOC(=O)CC(=O)CSc1nc2c(sc(=S)n2-c2ccc(OCC)cc2)c(=O)[nH]1	none
C[C@H]1[C@@H](N(C)Cc2ccccc2)CC[C@@]23CCCN2C(=O)CCC[C@@H]13	none (no result: Arrestin-AP2 inh, NTR1 ag)
C=CCN1C(=O)[C@H](CC(=O)NCc2cccc3ccccc23)[C@@]2(C(=O)OCC)CCCC=C12	none (no result: Arrestin-AP2 inh, NTR1 ag)
CCN(CC)Cc1c(O)ccc2c(=O)c(Oc3ccccc3OC)coc12	Arrestin-AP2 inh 56 | Arr AP2 CP1 inactive | GST GSH counter inactive
COc1ccc(C(=O)CSc2nnc(-c3ccccn3)n2-c2ccccc2)cc1	none (no result: Arrestin-AP2 inh, NTR1 ag)
Cc1ccc(N/N=C(\C#N)C(N)=S)c(C)c1	Arrestin-AP2 inh 56.8 (no result: NTR1 ag) | Arr AP2 CP1 inactive | GST GSH counter inactive
O=C(CN1CCOCC1)Nc1ccc(Cl)cn1	Arrestin-AP2 inh 54 | Arr AP2 CP1 inactive | GST GSH counter inactive

From PubChem BioAssay
